Measurements: publication PMC4201344 (ACS Chemical Biology, 2014)

What was measured:
Assay type in all cases: cell-based, C. elegans
Settings in all cases: glutamate
GluClβ T6′S, Y206A = GluClβ T6′S, Y206A (Caenorhabditis elegans, UniProt Q17328, T283S/Y232A); assay: two-electrode voltage clamp, Xenopus laevis oocytes
Method in brief: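 C. elegans GluClβ (mammalian codon-optimised) in pGEMhe, mutated by QuikChange; T7 mRNA. […] Voltage clamp at −60 mV in Ca-free ND96, pH 7.5. […] Peak currents taken from baseline, normalised, averaged per concentration, and fit to Hill equation (EC50, nH).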

GluClβ T6′S/T10′S = GluClβ T6′S/T10′S (Caenorhabditis elegans, UniProt Q17328, T283S/T287S); assay: two-electrode voltage clamp, Xenopus laevis oocytes
[1] = test system: GluClβ with α signal peptide, T6′S, Y156TAG F2–Phe; assay: two-electrode voltage clamp, Xenopus laevis oocytes, nonsense suppression

GluClβ T6′S/T10′S, sequence (Q17328 23-434 T283S/T287S): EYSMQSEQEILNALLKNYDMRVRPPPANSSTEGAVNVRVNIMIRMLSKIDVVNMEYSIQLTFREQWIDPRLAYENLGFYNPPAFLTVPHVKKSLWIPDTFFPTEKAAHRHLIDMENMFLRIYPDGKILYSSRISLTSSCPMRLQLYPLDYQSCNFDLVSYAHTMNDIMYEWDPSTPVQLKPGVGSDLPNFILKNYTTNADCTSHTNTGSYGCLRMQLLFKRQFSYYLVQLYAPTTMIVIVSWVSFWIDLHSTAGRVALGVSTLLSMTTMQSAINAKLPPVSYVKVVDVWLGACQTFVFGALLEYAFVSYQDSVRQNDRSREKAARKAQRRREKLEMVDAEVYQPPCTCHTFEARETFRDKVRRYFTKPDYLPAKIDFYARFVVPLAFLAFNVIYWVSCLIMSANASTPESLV
GluClβ T6′S, Y206A, sequence (Q17328 23-434 Y232A/T283S): as the sequence (Q17328 23-434 T283S/T287S) above, with Y210A, S265T counted along it

Compound: N[C@@H](CCC(=O)O)C(=O)O [glutamate]
- EC50 (GluClβ T6′S, Y206A): no response
- EC50 (GluClβ T6′S/T10′S): constitutive activity, some glutamate response
- EC50 [1]: 49 ± 3 mM
- Hill [1]: 1.8 ± 0.1
- Imax [1]: 0.2–4 μA
